In ChEMBL document CHEMBL5344479, “N-Arylsulfonamide-based adenosine analogues to target RNA cap N7-methyltransferase nsp14 of SARS-CoV-2” (RSC Med Chem, 2024):

Tests used:
[1] = target: Replicase polyprotein 1ab (Severe acute respiratory syndrome coronavirus 2) (UniProt P0DTD1); assay: Inhibition of N-terminal hexa-histidine tagged recombinant SARS-CoV-2 nsp14 RNA cap N7-methyltransferase activity expressed in Escherichia coli C2566 assessed as residual enzyme activity using GpppAC4 synthetic RNA and [3H]-SAM as substrate at 50 uM incubated for 30 mins by filter binding assay based liquid scintillation counter analysis relative to control
Procedure, shortened: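 Recombinant nsp14 (10 nM), purified by cobalt IMAC and size exclusion, was premixed with compound at 50 µM (2.5% final DMSO). Then 0.7 µM GpppAC4 RNA, 1.9 µM SAM and 0.1 µM 3H-SAM were added in 40 mM Tris-HCl pH 8.0, 1 mM DTT, 1 mM MgCl2. After 30 min at 30 °C, reactions were stopped by 10-fold ice-cold water dilution, DEAE-filtered, washed and scintillation-counted.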

[2] = target: Replicase polyprotein 1ab (Severe acute respiratory syndrome coronavirus 2, UniProt P0DTD1); assay: Inhibition of N-terminal hexa-histidine tagged recombinant SARS-CoV-2 nsp14 RNA cap N7-methyltransferase activity expressed in Escherichia coli C2566 using GpppAC4 synthetic RNA and [3H]-SAM as substrate incubated for 30 mins by filter binding assay based liquid scintillation counter analysis

Compound | Activity [1] [%] | IC50 [2] [µM]
Nc1ncnc2c1ncn2[C@@H]1O[C@H](Cn2cc(CNS(=O)(=O)c3ccc(F)cc3)nn2)[C@@H](O)[C@H]1O | 91 | 
CCN(CCNS(=O)(=O)c1ccccc1)C[C@H]1O[C@@H](n2cnc3c(N)ncnc32)[C@H](O)[C@@H]1O | 87 | 
Cc1ccc(S(=O)(=O)NCCS(=O)(=O)C[C@H]2O[C@@H](n3cnc4c(N)ncnc43)[C@H](O)[C@@H]2O)cc1 | 38 | 49
Nc1ncnc2c1ncn2[C@@H]1O[C@H](CS(=O)(=O)CCNS(=O)(=O)c2ccc(C(F)(F)F)cc2)[C@@H](O)[C@H]1O | 37 | 38.4
N#Cc1ccc(S(=O)(=O)NCCS(=O)(=O)C[C@H]2O[C@@H](n3cnc4c(N)ncnc43)[C@H](O)[C@@H]2O)cc1 | 42 | 52.4
Nc1ncnc2c1ncn2[C@@H]1O[C@H](CSCCNS(=O)(=O)c2ccc([N+](=O)[O-])cc2)[C@@H](O)[C@H]1O | 9 | 4.7
Nc1ncnc2c1ncn2[C@@H]1O[C@H](CSCCNS(=O)(=O)c2ccccc2)[C@@H](O)[C@H]1O | 13 | 4.6
Nc1ncnc2c1ncn2[C@@H]1O[C@H](CSCCNS(=O)(=O)c2ccc(Cl)cc2[N+](=O)[O-])[C@@H](O)[C@H]1O | 2 | 0.9
CCN(Cc1cn(C[C@H]2O[C@@H](n3cnc4c(N)ncnc43)[C@H](O)[C@@H]2O)nn1)S(=O)(=O)c1ccccc1 | 84 | 
COc1ccc(S(=O)(=O)NCCSC[C@H]2O[C@@H](n3cnc4c(N)ncnc43)[C@H](O)[C@@H]2O)c([N+](=O)[O-])c1 | 0 | 0.9
Cc1ccc(S(=O)(=O)NCc2cn(C[C@H]3O[C@@H](n4cnc5c(N)ncnc54)[C@H](O)[C@@H]3O)nn2)cc1 | 50 | 
Nc1ncnc2c1ncn2[C@@H]1O[C@H](CSCCNS(=O)(=O)c2ccccc2[N+](=O)[O-])[C@@H](O)[C@H]1O | 0 | 2.04
COc1ccc(S(=O)(=O)NCc2cn(C[C@H]3O[C@@H](n4cnc5c(N)ncnc54)[C@H](O)[C@@H]3O)nn2)cc1 | 63 | 
CCN(Cc1cn(C[C@H]2O[C@@H](n3cnc4c(N)ncnc43)[C@H](O)[C@@H]2O)nn1)S(=O)(=O)c1ccc(C(F)(F)F)cc1 | 47 | 
CCN(CCNS(=O)(=O)c1ccc(C(F)(F)F)cc1)C[C@H]1O[C@@H](n2cnc3c(N)ncnc32)[C@H](O)[C@@H]1O | 83 | 
Nc1ncnc2c1ncn2[C@@H]1O[C@H](Cn2cc(CNS(=O)(=O)c3ccc(C(F)(F)F)cc3)nn2)[C@@H](O)[C@H]1O | 81 | 

Compound | Activity [1] [%] | IC50 [2] [µM]
Nc1ncnc2c1ncn2[C@@H]1O[C@H](Cn2cc(CNS(=O)(=O)c3ccccc3)nn2)[C@@H](O)[C@H]1O | 59 | 
CCN(CCNS(=O)(=O)c1ccc(C)cc1)C[C@H]1O[C@@H](n2cnc3c(N)ncnc32)[C@H](O)[C@@H]1O | 66 | 
CCN(Cc1cn(C[C@H]2O[C@@H](n3cnc4c(N)ncnc43)[C@H](O)[C@@H]2O)nn1)S(=O)(=O)c1ccc(Cl)cc1 | 69 | 
Nc1ncnc2c1ncn2[C@@H]1O[C@H](CS(=O)(=O)CCNS(=O)(=O)c2ccc([N+](=O)[O-])cc2)[C@@H](O)[C@H]1O | 27 | 27.4
Cc1cccc(S(=O)(=O)NCc2cn(C[C@H]3O[C@@H](n4cnc5c(N)ncnc54)[C@H](O)[C@@H]3O)nn2)c1 | 82 | 
N#Cc1ccc(S(=O)(=O)NCCSC[C@H]2O[C@@H](n3cnc4c(N)ncnc43)[C@H](O)[C@@H]2O)cc1 | 21 | 15.6
CCN(CCNS(=O)(=O)c1ccc([N+](=O)[O-])cc1)C[C@H]1O[C@@H](n2cnc3c(N)ncnc32)[C@H](O)[C@@H]1O | 57 | 
CCN(CCNS(=O)(=O)c1ccc(C#N)cc1)C[C@H]1O[C@@H](n2cnc3c(N)ncnc32)[C@H](O)[C@@H]1O | 67 | 
Nc1ncnc2c1ncn2[C@@H]1O[C@H](CS(=O)(=O)CCNS(=O)(=O)c2ccccc2)[C@@H](O)[C@H]1O | 48 | 23.3
Nc1ncnc2c1ncn2[C@@H]1O[C@H](CSCCNS(=O)(=O)c2ccc(C(F)(F)F)cc2)[C@@H](O)[C@H]1O | 7 | 7.3
Cc1ccc(S(=O)(=O)NCCSC[C@H]2O[C@@H](n3cnc4c(N)ncnc43)[C@H](O)[C@@H]2O)cc1 | 10 | 2.2
CCN(Cc1cn(C[C@H]2O[C@@H](n3cnc4c(N)ncnc43)[C@H](O)[C@@H]2O)nn1)S(=O)(=O)c1ccc(OC)cc1 | 60 | 
Nc1ncnc2c1ncn2[C@@H]1O[C@H](Cn2cc(CNS(=O)(=O)c3ccc(Cl)cc3)nn2)[C@@H](O)[C@H]1O | 72 | 
CCN(Cc1cn(C[C@H]2O[C@@H](n3cnc4c(N)ncnc43)[C@H](O)[C@@H]2O)nn1)S(=O)(=O)c1ccc(C)cc1 | 59 | 
CCN(Cc1cn(C[C@H]2O[C@@H](n3cnc4c(N)ncnc43)[C@H](O)[C@@H]2O)nn1)S(=O)(=O)c1ccc(F)cc1 | 93 | 
